# Measurements as given in ChEMBL document CHEMBL4350996, “C8-substituted pyrido[3,4-d]pyrimidin-4(3H)-ones: Studies towards the identification of potent, cell penetrant Jumonji C domain containing histone lysine demethylase 4 subfamily (KDM4) inhibitors, compound profiling in cell-based target engagement assays” (Eur J Med Chem, 2019).
# Substitutions are numbered along the chain they refer to. Active and inactive are the calls of the source. The calls are words filed in the database; no cut-off is given here.
# Assays:
# [1] = system: Lysine-specific demethylase 5B (Homo sapiens), Q9UGL1 [H499A,E501A]; assay: Inhibition of full length human catalytically inactive KDM5B H499A/E501A mutant transfected in HeLa cells assessed as change in H3K4Me3 level measured after 24 hrs by cell analyser based immunofluorescence assay
# Lysine-specific demethylase 5B (Homo sapiens), Q9UGL1 [H499A,E501A], sequence (Q9UGL1 whole entry H499A/E501A): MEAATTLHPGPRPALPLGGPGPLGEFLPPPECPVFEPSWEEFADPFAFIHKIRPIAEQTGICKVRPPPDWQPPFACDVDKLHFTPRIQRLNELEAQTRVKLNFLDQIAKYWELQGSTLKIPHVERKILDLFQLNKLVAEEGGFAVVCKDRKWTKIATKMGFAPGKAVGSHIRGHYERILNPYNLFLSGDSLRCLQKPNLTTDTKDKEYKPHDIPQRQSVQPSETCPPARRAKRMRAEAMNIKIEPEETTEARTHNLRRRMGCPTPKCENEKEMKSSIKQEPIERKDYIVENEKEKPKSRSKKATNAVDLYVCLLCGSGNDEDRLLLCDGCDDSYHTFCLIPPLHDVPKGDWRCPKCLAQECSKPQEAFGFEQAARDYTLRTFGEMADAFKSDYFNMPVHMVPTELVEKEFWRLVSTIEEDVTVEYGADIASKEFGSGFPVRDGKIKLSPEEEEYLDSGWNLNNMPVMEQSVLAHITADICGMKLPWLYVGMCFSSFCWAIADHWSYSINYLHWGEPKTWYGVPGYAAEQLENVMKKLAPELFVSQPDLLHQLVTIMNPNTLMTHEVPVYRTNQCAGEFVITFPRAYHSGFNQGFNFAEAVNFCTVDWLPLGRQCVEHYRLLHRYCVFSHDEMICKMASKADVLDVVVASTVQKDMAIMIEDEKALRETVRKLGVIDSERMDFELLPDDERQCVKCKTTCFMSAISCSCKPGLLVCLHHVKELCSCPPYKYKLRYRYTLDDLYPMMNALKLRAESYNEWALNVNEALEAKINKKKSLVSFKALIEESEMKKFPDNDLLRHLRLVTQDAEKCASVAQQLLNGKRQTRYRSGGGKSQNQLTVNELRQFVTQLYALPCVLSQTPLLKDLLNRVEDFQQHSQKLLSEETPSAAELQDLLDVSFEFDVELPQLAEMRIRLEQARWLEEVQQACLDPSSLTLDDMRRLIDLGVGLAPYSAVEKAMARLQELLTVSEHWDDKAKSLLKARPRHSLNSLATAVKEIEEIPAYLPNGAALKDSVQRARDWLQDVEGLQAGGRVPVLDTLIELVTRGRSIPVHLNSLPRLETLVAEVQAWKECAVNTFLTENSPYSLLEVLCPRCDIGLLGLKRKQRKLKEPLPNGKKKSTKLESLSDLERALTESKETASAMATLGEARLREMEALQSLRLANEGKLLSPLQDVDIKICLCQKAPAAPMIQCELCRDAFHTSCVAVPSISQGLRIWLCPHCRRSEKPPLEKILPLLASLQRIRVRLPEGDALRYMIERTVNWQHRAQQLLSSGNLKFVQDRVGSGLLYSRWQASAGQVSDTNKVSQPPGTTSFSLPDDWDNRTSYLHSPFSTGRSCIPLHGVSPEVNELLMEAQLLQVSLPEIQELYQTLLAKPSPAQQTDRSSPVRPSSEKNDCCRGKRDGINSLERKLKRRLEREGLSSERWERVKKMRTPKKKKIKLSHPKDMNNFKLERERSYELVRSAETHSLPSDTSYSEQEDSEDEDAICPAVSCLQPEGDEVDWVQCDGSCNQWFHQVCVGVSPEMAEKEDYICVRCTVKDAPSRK
# In short: (§1)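 HeLa cells grown in DMEM with 10% FBS, 37°C, 5% CO₂, seeded 6000 cells/well overnight. Compounds serially diluted 1:3 to 1:5 in medium with 20% FBS, DMSO held constant, then added for 24 h. Histone mark read by immunofluorescence imaging, 10 fields per well at 20X.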
# [2] = biological target: T1, Lysine-specific demethylase 4A (Homo sapiens) (UniProt O75164); assay: Inhibition of FLAG tagged full length wild type human KDM4A transfected in HeLa cells assessed as increase in H3K9Me3 level measured after 24 hrs by cell analyser based immunofluorescence assay
# T1 sequence (whole entry): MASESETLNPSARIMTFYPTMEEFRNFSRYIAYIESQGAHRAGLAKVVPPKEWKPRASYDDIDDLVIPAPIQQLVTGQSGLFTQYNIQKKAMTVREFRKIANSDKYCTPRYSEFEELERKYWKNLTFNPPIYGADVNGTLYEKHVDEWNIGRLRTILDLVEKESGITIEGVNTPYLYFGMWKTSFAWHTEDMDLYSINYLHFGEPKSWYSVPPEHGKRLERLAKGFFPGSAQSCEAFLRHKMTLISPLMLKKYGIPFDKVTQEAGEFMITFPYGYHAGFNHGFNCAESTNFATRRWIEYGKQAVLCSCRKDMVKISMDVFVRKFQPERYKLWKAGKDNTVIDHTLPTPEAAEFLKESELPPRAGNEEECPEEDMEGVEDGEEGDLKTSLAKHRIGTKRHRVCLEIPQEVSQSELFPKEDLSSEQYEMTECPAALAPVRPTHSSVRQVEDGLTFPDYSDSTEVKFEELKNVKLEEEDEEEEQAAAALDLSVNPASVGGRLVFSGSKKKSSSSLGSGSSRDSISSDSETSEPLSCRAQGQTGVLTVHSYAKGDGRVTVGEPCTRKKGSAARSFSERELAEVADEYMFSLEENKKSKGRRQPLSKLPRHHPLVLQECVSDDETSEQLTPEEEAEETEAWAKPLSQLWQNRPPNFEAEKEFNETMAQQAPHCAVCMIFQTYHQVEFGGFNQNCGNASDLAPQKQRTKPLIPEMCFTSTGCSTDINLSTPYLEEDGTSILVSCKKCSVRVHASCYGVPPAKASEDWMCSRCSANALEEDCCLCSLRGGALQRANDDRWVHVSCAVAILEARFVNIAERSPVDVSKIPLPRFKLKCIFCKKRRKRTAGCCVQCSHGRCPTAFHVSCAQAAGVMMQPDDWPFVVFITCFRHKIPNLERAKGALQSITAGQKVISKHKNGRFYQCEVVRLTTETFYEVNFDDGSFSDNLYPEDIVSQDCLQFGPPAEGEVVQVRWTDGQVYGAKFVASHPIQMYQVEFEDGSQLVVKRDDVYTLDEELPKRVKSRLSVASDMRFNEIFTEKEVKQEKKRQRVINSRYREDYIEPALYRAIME
# [3] = system: T2, Lysine-specific demethylase 4A (Homo sapiens), O75164 [H188A,E190A]; assay: Inhibition of FLAG tagged full length catalytically inactive human KDM4A H188A/E190A mutant transfected in HeLa cells assessed as change in H3K9Me3 level measured after 24 hrs by cell analyser based immunofluorescence assay; in short: as §1
# T2 sequence (whole entry): T1 sequence (whole entry) with H188A, E190A
# [4] = Drug metabolism in human LNCAP cells assessed as metabolite formation at 10 uM measured upto 120 hrs by UPHLC analysis; format: ADME, cell-based
# In short: (§2)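 They were then given 10 μM compound or 0.1% DMSO vehicle. Media and trypsinised cell pellets were collected at 1, 6, 24, 48, 72 and 120 h, frozen at -80 °C, and analysed by UHPLC–Orbitrap MS using full MS/dd-MS² and full MS/AIF.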
# [5] = Drug uptake in human LNCAP cells at 10 uM measured upto 120 hrs by UPHLC analysis; format: ADME, cell-based; settings: TDE = time-dependent effect; in short: as §2
# [6] = biological target: Lysine-specific demethylase 5B (Homo sapiens) (UniProt Q9UGL1); assay: Inhibition of full length human wild type KDM5B transfected in HeLa cells assessed as increase in H3K4Me3 level measured after 24 hrs by cell analyser based immunofluorescence assay
# Lysine-specific demethylase 5B (Homo sapiens), sequence (Q9UGL1 whole entry): as the sequence (Q9UGL1 whole entry H499A/E501A) above, with A499H, A501E counted along it
inhibition [1],inhibition [2],inhibition [3],Drug metabolism [4],Drug uptake [5],inhibition [6],SMILES
inactive,inactive,inactive,Metabolite_Notdetected,Tde,inactive,O=c1[nH]cnc2c(-n3cc(CCN4CCC5(CCc6ccccc65)CC4)cn3)cccc12
inactive,,inactive,Metabolite_Notdetected,Tde,,O=c1[nH]cnc2c(-n3cc(CCN4CCC5(CCc6ccccc65)CC4)cn3)nccc12
